Results published in ChEMBL document CHEMBL2390955, “Synthesis of novel strobilurin-pyrimidine derivatives and their antiproliferative activity against human cancer cell lines” (Bioorg Med Chem Lett, 2013).

What was measured:
HL-60 [1] = experiment: Cytotoxicity against human HL60 cells assessed as growth inhibition by MTT assay; type: functional, cell-based
How it was run: (§1)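 Growth inhibition of EC9706, HL60, MCF-7 or SMMC7721 human cancer cells measured by MTT assay, with the IC50 reported as the potency value.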

A549 [2] = experiment: Cytotoxicity against human A549 cells assessed as growth inhibition by SRB assay; type: functional, cell-based
How it was run: (§2)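 A549 growth inhibition measured by sulforhodamine B (SRB) staining, with the IC50 reported as the potency value.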

SMMC-7721 = experiment: Cytotoxicity against human SMMC7721 cells assessed as growth inhibition by MTT assay; type: functional, cell-based; how it was run: as §1
MCF7 = experiment: Cytotoxicity against human MCF7 cells assessed as growth inhibition by MTT assay; type: functional, cell-based; how it was run: as §1
[3] = Cytotoxicity against human EC9706 cells assessed as growth inhibition by MTT assay; type: functional, cell-based; how it was run: as §1
HL-60 [4] = experiment: Ratio of doxorubicin IC50 to compound IC50 for human HL60 cells; type: functional
HL-60 [5] = experiment: Cytotoxicity against human HL60 cells assessed as growth inhibition; type: functional, cell-based; how it was run: as §1
A549 [6] = experiment: Cytotoxicity against human A549 cells assessed as growth inhibition; type: functional, cell-based; how it was run: as §2

| Structure (SMILES) | IC50 (HL-60 [1]) | IC50 (A549 [2]) | further results |
| --- | --- | --- | --- |
| CO/C=C(/C(=O)OC)c1ccccc1COc1nc(Nc2ccc(F)c(F)c2F)nc(C(F)(F)F)c1C | 0.8 µM | 5 µM | – |
| CO/C=C(/C(=O)OC)c1ccccc1COc1nc(Nc2ccc(Cl)cc2Cl)nc(C(F)(F)F)c1C | 2.9 µM | 0.4 µM | IC50 (SMMC-7721): 4.6 µM; IC50 (MCF7): 14.2 µM; IC50 [3]: 0.44 µM |
| CO/C=C(/C(=O)OC)c1ccccc1COc1cc(C(F)(F)F)nc(NC2CC2)n1 | 6.5 µM | 10 µM | – |
| CCNc1nc(OCc2ccccc2/C(=C\OC)C(=O)OC)cc(C(F)(F)F)n1 | 0.3 µM | 3.2 µM | – |
| CO/C=C(/C(=O)OC)c1ccccc1COc1nc(Nc2ccc(F)cc2F)nc(C(F)(F)F)c1C | 0.0034 µM | 3.1 µM | Ratio IC50 (HL-60 [4]): 24 |
| CO/C=C(/C(=O)OC)c1ccccc1COc1nc(Nc2ccccc2)nc(C(F)(F)F)c1C | 0.7 µM | 7.4 µM | – |
| CO/C=C(/C(=O)OC)c1ccccc1COc1cc(C(F)(F)F)nc(N2CCCCC2)n1 | 51.6 µM | 4.9 µM | – |
| CO/C=C(/C(=O)OC)c1ccccc1COc1cc(C(F)(F)F)nc(N(C)C)n1 | 11.1 µM | 6 µM | – |
| CCN(CC)c1nc(OCc2ccccc2/C(=C\OC)C(=O)OC)cc(C(F)(F)F)n1 | 15 µM | 17.9 µM | – |
| COc1cccc2c1C(=O)c1c(O)c3c(c(O)c1C2=O)C[C@@](O)(C(=O)CO)C[C@@H]3O[C@H]1C[C@H](N)[C@H](O)[C@H](C)O1 [DOXORUBICIN] | 0.082 µM | 0.5 µM | – |
| CO/C=C(/C(=O)OC)c1ccccc1COc1cc(C(F)(F)F)nc(Nc2ccc(F)cc2F)n1 | 4.8 µM | 1 µM | – |
| CO/C=C(/C(=O)OC)c1ccccc1COc1cc(C(F)(F)F)nc(Nc2c(F)cccc2F)n1 | 12.1 µM | 41.4 µM | – |
| CO/C=C(/C(=O)OC)c1ccccc1COc1cc(C(F)(F)F)nc(Nc2ccc(Cl)cc2F)n1 | 2.7 µM | 1.3 µM | – |
| CO/C=C(/C(=O)OC)c1ccccc1COc1cc(C(F)(F)F)nc(Nc2ccccc2)n1 | 3.3 µM | 3 µM | IC50 (HL-60 [5]): 3.3 µM; IC50 (A549 [6]): 3 µM |
| CO/C=C(/C(=O)OC)c1ccccc1COc1cc(C(F)(F)F)nc(Nc2ccc(F)c(F)c2F)n1 | 13.6 µM | 1 µM | – |
| CO/C=C(/C(=O)OC)c1ccccc1COc1cc(C(F)(F)F)nc(OC(C)C)n1 | 6.9 µM | 9.8 µM | – |
| CO/C=C(/C(=O)OC)c1ccccc1COc1cc(C(F)(F)F)nc(NC(C)C)n1 | 3.4 µM | 9.8 µM | – |
| CNc1nc(OCc2ccccc2/C(=C\OC)C(=O)OC)cc(C(F)(F)F)n1 | 76.7 µM | 93.7 µM | – |
| CO/C=C(/C(=O)OC)c1ccccc1COc1cc(C(F)(F)F)nc(Nc2ccc(Cl)cc2Cl)n1 [SYP-11277] | > 100 µM | > 100 µM | – |
| CO/C=C(/C(=O)OC)c1ccccc1COc1nc(Nc2ccc(Cl)cc2)nc(C(F)(F)F)c1C | 0.7 µM | 5.5 µM | – |
| CO/C=C(/C(=O)OC)c1ccccc1COc1cc(C(F)(F)F)nc(Nc2ccc(Cl)cc2)n1 | 19 µM | 1.3 µM | – |
